≈ marks a conversion by molar mass, not a printed value.
Columns and labels:
[1] = test system: Bacteroides fragilis; assay: Minimum inhibitory concentration against Bacteroides fragilis ATCC 25285; 0.1-0.8; type: functional
Outline: (§1)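 Anaerobic MICs by 2-fold dilution in Wilkens-Chalgren broth, reported in micrograms/milliliter.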

[2] = test system: Bacteroides thetaiotaomicron; assay: Minimum inhibitory concentration against Bacteroides thetaiotaomicron ATCC 29741; 0.2-0.8; type: functional; outline: as §1
[3] = test system: Clostridioides difficile; assay: Minimum inhibitory concentration against Clostridium difficile ATCC 9689; 1.6-3.1; type: functional; outline: as §1
[4] = test system: Clostridium perfringens; assay: Minimum inhibitory concentration against Clostridium perfringens ATCC 13124; 0.05-0.1; type: functional
Outline: (§2)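 Anaerobic MIC by 2-fold dilution in Wilkens-Chalgren broth; values in µg/mL.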

[5] = target: DNA-directed RNA polymerase subunit beta (Escherichia coli K-12) (UniProt P0A8V2); assay: Percent inhibition at a concentration of 100 ug/mL of RNA polymerase isolated from Escherichia coli K12 (Sigma)
[6] = test system: Bacteroides fragilis; assay: Minimum inhibitory concentration against Bacteroides fragilis ATCC 25285; type: functional; outline: as §1
[7] = test system: Bacteroides thetaiotaomicron; assay: Minimum inhibitory concentration against Bacteroides thetaiotaomicron ATCC 29741; type: functional; outline: as §1
[8] = test system: Clostridioides difficile; assay: Minimum inhibitory concentration against Clostridium difficile ATCC 9689; type: functional; outline: as §1
[9] = test system: Clostridium perfringens; assay: Minimum inhibitory concentration against Clostridium perfringens ATCC 13124; type: functional; outline: as §2
[10] = test system: Staphylococcus aureus; assay: Compound is evaluated for cross resistance with DNA gyrase subunit A or B against Staphylococcus aureus 730A; type: functional
Outline: (§3)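 Aerobic MIC by 2-fold dilution on brain–heart infusion agar; values in µg/mL.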

[11] = test system: Staphylococcus aureus; assay: Compound is evaluated for cross resistance with DNA gyrase subunit A or B against Staphylococcus aureus 337-113 (norfloxacin-resistant); type: functional; outline: as §3
[12] = test system: Staphylococcus aureus; assay: Compound is evaluated for cross resistance with DNA gyrase subunit A or B against Staphylococcus aureus 45; type: functional; outline: as §3
[13] = test system: Staphylococcus aureus; assay: Compound is evaluated for cross resistance with DNA gyrase subunit A or B against Staphylococcus aureus 45CR-1 (coumermycin resistant); type: functional; outline: as §3
[14] = test system: Escherichia coli; assay: Minimum inhibitory concentration (MIC) against the cell line Escherichia coli H560; type: functional
Outline: (§4)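 Aerobic MICs by 2-fold dilution on brain–heart infusion agar, reported in micrograms/milliliter.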

[15] = test system: Escherichia coli; assay: Minimum inhibitory concentration (MIC) against the cell line Escherichia coli juhl; type: functional; outline: as §4
[16] = test system: Micrococcus luteus; assay: Minimum inhibitory concentration (MIC) against the cell line Micrococcus luteus ATCC 4698; type: functional; outline: as §4
[17] = test system: Pseudomonas aeruginosa; assay: Minimum inhibitory concentration (MIC) against the cell line Pseudomonas aeruginosa A5007; type: functional; outline: as §4
[18] = test system: Streptococcus equinus; assay: Minimum inhibitory concentration (MIC) against the cell line Streptococcus bovis A5169; type: functional; outline: as §4
[19] = test system: Staphylococcus aureus; assay: Minimum inhibitory concentration (MIC) against the cell line Staphylococcus aureus A5177; type: functional; outline: as §4
[20] = test system: Staphylococcus aureus; assay: Minimum inhibitory concentration (MIC) against the cell line Staphylococcus aureus ATCC 6538P; type: functional; outline: as §4
[21] = test system: Staphylococcus aureus; assay: Minimum inhibitory concentration (MIC) against the cell line Staphylococcus aureus CMX 686B; type: functional; outline: as §4
[22] = test system: Staphylococcus aureus; assay: Minimum inhibitory concentration (MIC) against the cell line Staphylococcus aureus 45; type: functional; outline: as §4
[23] = test system: Streptococcus pyogenes; assay: Minimum inhibitory concentration (MIC) against the cell line Streptococcus pyogenes EES61; type: functional; outline: as §4
[24] = test system: Staphylococcus epidermidis; assay: Minimum inhibitory concentration (MIC) against the strain Staphylococcus epidermidis 3519

DNA-directed RNA polymerase subunit beta (Escherichia coli K-12), sequence (P0A8V2 whole entry, looked up): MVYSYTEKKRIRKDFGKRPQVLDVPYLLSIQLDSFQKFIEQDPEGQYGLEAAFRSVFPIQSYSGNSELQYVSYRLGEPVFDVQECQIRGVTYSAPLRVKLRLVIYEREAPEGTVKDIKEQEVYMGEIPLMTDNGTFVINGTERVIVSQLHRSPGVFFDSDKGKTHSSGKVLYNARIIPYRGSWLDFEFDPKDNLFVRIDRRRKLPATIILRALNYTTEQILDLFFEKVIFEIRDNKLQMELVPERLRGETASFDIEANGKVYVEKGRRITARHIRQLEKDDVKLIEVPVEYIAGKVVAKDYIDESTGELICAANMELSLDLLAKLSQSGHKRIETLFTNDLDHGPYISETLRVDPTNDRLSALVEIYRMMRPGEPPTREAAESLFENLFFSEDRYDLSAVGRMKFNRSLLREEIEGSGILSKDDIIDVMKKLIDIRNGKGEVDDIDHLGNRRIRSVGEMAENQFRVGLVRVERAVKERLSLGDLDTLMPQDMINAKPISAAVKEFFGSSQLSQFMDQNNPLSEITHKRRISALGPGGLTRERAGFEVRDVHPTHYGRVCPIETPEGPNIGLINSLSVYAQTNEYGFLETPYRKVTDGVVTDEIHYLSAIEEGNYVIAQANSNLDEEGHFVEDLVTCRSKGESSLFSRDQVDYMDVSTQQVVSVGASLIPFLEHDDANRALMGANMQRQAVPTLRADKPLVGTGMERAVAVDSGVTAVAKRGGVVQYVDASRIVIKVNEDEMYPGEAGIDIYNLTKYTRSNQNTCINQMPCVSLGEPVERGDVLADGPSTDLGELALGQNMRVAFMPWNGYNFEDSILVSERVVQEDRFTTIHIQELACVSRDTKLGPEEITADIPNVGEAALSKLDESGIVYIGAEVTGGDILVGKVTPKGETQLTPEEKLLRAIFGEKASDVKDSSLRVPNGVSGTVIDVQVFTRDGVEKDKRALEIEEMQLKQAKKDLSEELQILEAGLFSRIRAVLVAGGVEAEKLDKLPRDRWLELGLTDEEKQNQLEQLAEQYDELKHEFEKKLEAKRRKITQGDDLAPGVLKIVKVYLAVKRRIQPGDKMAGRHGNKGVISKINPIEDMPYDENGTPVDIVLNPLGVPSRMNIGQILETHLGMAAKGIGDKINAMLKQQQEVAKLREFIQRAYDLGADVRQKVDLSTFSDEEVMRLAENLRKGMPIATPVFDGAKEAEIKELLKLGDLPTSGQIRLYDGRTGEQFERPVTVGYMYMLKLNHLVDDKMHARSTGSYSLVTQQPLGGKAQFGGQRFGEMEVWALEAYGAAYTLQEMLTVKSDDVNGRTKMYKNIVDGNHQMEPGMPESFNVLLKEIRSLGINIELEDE

CC(/C=C/C(O)=C1\C(=O)CNC1=O)=C\[C@@H](C)C1OC2(C)OC(C(=O)[C@@H]3O[C@@]32C)C1C (stereo partly specified)
MIC [1]: 0.1 µg/mL (≈ 0.24 µM) | MIC [2]: 0.2 µg/mL (≈ 0.479 µM) | MIC [3]: 1.6 µg/mL (≈ 3.83 µM) | MIC [4]: ≤ 0.05 µg/mL | inhibition [5]: 50%

CC(/C=C/C(O)=C1\C(=O)CNC1=O)=C\c1ccccc1
MIC [6]: 4 µg/mL (≈ 14.9 µM) | MIC [7]: 4 µg/mL (≈ 14.9 µM) | MIC [8]: 4 µg/mL (≈ 14.9 µM) | MIC [9]: 8 µg/mL (≈ 29.7 µM) | inhibition [5]: 4.5%

CCCCCCCCCCC/C=C(C)/C=C/C(O)=C1\C(=O)CN(C)C1=O
MIC [6]: 125 µg/mL (≈ 346 µM) | MIC [7]: 125 µg/mL (≈ 346 µM) | MIC [8]: 4 µg/mL (≈ 11.1 µM) | MIC [9]: 31 µg/mL (≈ 85.7 µM)

CC(/C=C/C(=O)C1=C(O)CN(C)C1=O)=C\c1ccc(-c2ccccc2)cc1
MIC [6]: 8 µg/mL (≈ 22.3 µM) | MIC [7]: 125 µg/mL (≈ 348 µM) | MIC [8]: ≤ 0.5 µg/mL | MIC [9]: 31 µg/mL (≈ 86.2 µM)

O=C(/C=C/C(Br)=C/c1ccccc1)C1=C(O)CNC1=O
MIC [6]: 8 µg/mL (≈ 23.9 µM) | MIC [7]: 8 µg/mL (≈ 23.9 µM) | MIC [8]: 8 µg/mL (≈ 23.9 µM) | MIC [9]: 31 µg/mL (≈ 92.8 µM) | inhibition [5]: 7.3%

O=C(/C=C/C(Cl)=C/c1ccccc1)C1=C(O)CNC1=O
MIC [6]: 8 µg/mL (≈ 27.6 µM) | MIC [7]: 8 µg/mL (≈ 27.6 µM) | MIC [8]: 4 µg/mL (≈ 13.8 µM) | MIC [9]: 4 µg/mL (≈ 13.8 µM) | inhibition [5]: 3.2%

CC(/C=C/C(=O)C1=C(O)CN(C)C1=O)=C\c1ccccc1
MIC [6]: 4 µg/mL (≈ 14.1 µM) | MIC [7]: 8 µg/mL (≈ 28.2 µM) | MIC [8]: 4 µg/mL (≈ 14.1 µM) | MIC [9]: 8 µg/mL (≈ 28.2 µM)

COCCOCc1ccc2ccccc2c1/C=C(C)/C=C/C(O)=C1\C(=O)CN(C)C1=O
MIC [6]: 125 µg/mL (≈ 297 µM) | MIC [7]: 250 µg/mL (≈ 593 µM) | MIC [8]: 8 µg/mL (≈ 19 µM) | MIC [9]: 125 µg/mL (≈ 297 µM)

CN1CCN(c2cc3c(cc2F)c(=O)c(C(=O)O)cn3-c2ccc(F)cc2)CC1 [DIFLOXACIN]
MIC [10]: 0.25 µg/mL (≈ 0.626 µM) | MIC [11]: 4 µg/mL (≈ 10 µM) | MIC [12]: 0.25 µg/mL (≈ 0.626 µM) | MIC [13]: 0.25 µg/mL (≈ 0.626 µM)

CO[C@@H]1[C@@H](OC(=O)c2ccc(C)[nH]2)[C@@H](O)[C@@H](Oc2ccc3c(O)c(NC(=O)c4c[nH]c(C(=O)Nc5c(O)c6ccc(O[C@H]7OC(C)(C)[C@H](OC)[C@@H](OC(=O)c8ccc(C)[nH]8)[C@H]7O)c(C)c6oc5=O)c4C)c(=O)oc3c2C)OC1(C)C [COUMERMYCIN]
MIC [10]: 0.008 µg/mL (≈ 0.00721 µM) | MIC [11]: 0.008 µg/mL (≈ 0.00721 µM) | MIC [12]: 0.008 µg/mL (≈ 0.00721 µM) | MIC [13]: 4 µg/mL (≈ 3.6 µM)

CC(/C=C/C(=O)C1=C(O)CN(C)C1=O)=C\c1cnc2ccccc2c1
MIC [6]: 2 µg/mL (≈ 5.98 µM) | MIC [7]: 4 µg/mL (≈ 12 µM) | MIC [8]: 2 µg/mL (≈ 5.98 µM) | MIC [9]: 2 µg/mL (≈ 5.98 µM)

CC(/C=C/C(O)=C1\C(=O)CNC1=O)=C\c1cccc2ccccc12
MIC [6]: 1 µg/mL (≈ 3.13 µM) | MIC [7]: 1 µg/mL (≈ 3.13 µM) | MIC [8]: 1 µg/mL (≈ 3.13 µM) | MIC [9]: 1 µg/mL (≈ 3.13 µM) | MIC [14]: > 100 µg/mL | MIC [15]: 100 µg/mL (≈ 313 µM) | MIC [16]: 12.5 µg/mL (≈ 39.1 µM) | MIC [17]: 100 µg/mL (≈ 313 µM) | MIC [18]: 6.2 µg/mL (≈ 19.4 µM) | MIC [19]: 3.1 µg/mL (≈ 9.71 µM) | MIC [20]: 3.1 µg/mL (≈ 9.71 µM) | MIC [21]: 3.1 µg/mL (≈ 9.71 µM) | MIC [22]: 3.1 µg/mL (≈ 9.71 µM) | MIC [23]: 12.5 µg/mL (≈ 39.1 µM) | MIC [24]: 6.2 µg/mL (≈ 19.4 µM)

CC(/C=C/C(=O)C1=C(O)CN(C)C1=O)=C\C1CCCCO1 (stereo unspecified)
MIC [6]: 125 µg/mL (≈ 429 µM) | MIC [7]: 125 µg/mL (≈ 429 µM) | MIC [8]: 125 µg/mL (≈ 429 µM) | MIC [9]: 125 µg/mL (≈ 429 µM)

CN1CC(O)=C(C(=O)/C=C/C=C/c2ccccc2[N+](=O)[O-])C1=O
MIC [6]: 62 µg/mL (≈ 197 µM) | MIC [7]: 62 µg/mL (≈ 197 µM) | MIC [8]: 62 µg/mL (≈ 197 µM) | MIC [9]: 62 µg/mL (≈ 197 µM)

CC(/C=C/C(=O)C1=C(O)CN(C)C1=O)=C\C1CCCCC1
MIC [6]: 8 µg/mL (≈ 27.6 µM) | MIC [7]: 8 µg/mL (≈ 27.6 µM) | MIC [8]: 4 µg/mL (≈ 13.8 µM) | MIC [9]: 4 µg/mL (≈ 13.8 µM)

CCC[C@@H]1C[C@@H](C(=O)N[C@@H]([C@H]2O[C@H](SC)[C@H](O)[C@@H](O)[C@H]2O)[C@H](C)Cl)N(C)C1 [CLINDAMYCIN]
MIC [6]: 2 µg/mL (≈ 4.71 µM) | MIC [7]: 8 µg/mL (≈ 18.8 µM) | MIC [8]: 1 µg/mL (≈ 2.35 µM) | MIC [9]: < 0.5 µg/mL

CC(/C=C/C(O)=C1\C(=O)CN(C)C1=O)=C\C(C)C
MIC [6]: 31 µg/mL (≈ 124 µM) | MIC [7]: 62 µg/mL (≈ 249 µM) | MIC [8]: 31 µg/mL (≈ 124 µM) | MIC [9]: 31 µg/mL (≈ 124 µM)

CC(/C=C/C(=O)C1=C(O)CN(C)C1=O)=C\c1ccc(F)c2ccccc12
MIC [6]: 2 µg/mL (≈ 5.69 µM) | MIC [7]: 2 µg/mL (≈ 5.69 µM) | MIC [8]: 31 µg/mL (≈ 88.2 µM) | MIC [9]: 62 µg/mL (≈ 176 µM)

CC(/C=C/C(O)=C1\C(=O)CN(C)C1=O)=C\C(C)c1ccccc1 (stereo unspecified)
MIC [6]: 8 µg/mL (≈ 25.7 µM) | MIC [7]: 16 µg/mL (≈ 51.4 µM) | MIC [8]: 125 µg/mL (≈ 401 µM) | MIC [9]: 125 µg/mL (≈ 401 µM)
